Assay results taken from ChEMBL document CHEMBL4765243, “Discovery of Novel Bromophenol-Thiosemicarbazone Hybrids as Potent Selective Inhibitors of Poly(ADP-ribose) Polymerase-1 (PARP-1) for Use in Cancer” (J Med Chem, 2019).
Active and inactive are the calls of the source. The rule behind the calls is not given here.

What was measured:
[1] = Volume of distribution at steady state in Sprague-Dawley rat at 2 mg/kg, iv by LC/MS/MS analysis; type: ADME, organism-based; details: in vivo, read-out: Vdss
How it was run: (§1)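 Male Sprague-Dawley rats, 4 per group, dosed once orally at 10 mg/kg or intravenously at 2 mg/kg. Blood taken from the saphenous vein for plasma. Drug levels measured by LC-MS-MS, with parameters derived by noncompartmental analysis.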

[2] = test system: SK-OV-3; test: Induction of cell cycle arrest in human SKOV3 cells assessed as accumulation at G2/M phase incubated for 48 hrs by propidium iodide staining based flow cytometry analysis; type: functional
How it was run: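 SK-OV-3 cells in 6-well plates incubated 24 h, then treated 48 h. Cells harvested, fixed, stained with propidium iodide and analysed by flow cytometry.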

[3] = target: T1, Poly [ADP-ribose] polymerase 1 (Homo sapiens, UniProt P09874); test: Inhibition of PARP-1 in human SKOV3 cells assessed as decrease in MCM6 protein expression level at 2.5 to 10 uM incubated for 48 hrs by western blot analysis; type: cell-based; details: SK-OV-3, dose 2.5-10 µM
T1 sequence (P09874 whole entry): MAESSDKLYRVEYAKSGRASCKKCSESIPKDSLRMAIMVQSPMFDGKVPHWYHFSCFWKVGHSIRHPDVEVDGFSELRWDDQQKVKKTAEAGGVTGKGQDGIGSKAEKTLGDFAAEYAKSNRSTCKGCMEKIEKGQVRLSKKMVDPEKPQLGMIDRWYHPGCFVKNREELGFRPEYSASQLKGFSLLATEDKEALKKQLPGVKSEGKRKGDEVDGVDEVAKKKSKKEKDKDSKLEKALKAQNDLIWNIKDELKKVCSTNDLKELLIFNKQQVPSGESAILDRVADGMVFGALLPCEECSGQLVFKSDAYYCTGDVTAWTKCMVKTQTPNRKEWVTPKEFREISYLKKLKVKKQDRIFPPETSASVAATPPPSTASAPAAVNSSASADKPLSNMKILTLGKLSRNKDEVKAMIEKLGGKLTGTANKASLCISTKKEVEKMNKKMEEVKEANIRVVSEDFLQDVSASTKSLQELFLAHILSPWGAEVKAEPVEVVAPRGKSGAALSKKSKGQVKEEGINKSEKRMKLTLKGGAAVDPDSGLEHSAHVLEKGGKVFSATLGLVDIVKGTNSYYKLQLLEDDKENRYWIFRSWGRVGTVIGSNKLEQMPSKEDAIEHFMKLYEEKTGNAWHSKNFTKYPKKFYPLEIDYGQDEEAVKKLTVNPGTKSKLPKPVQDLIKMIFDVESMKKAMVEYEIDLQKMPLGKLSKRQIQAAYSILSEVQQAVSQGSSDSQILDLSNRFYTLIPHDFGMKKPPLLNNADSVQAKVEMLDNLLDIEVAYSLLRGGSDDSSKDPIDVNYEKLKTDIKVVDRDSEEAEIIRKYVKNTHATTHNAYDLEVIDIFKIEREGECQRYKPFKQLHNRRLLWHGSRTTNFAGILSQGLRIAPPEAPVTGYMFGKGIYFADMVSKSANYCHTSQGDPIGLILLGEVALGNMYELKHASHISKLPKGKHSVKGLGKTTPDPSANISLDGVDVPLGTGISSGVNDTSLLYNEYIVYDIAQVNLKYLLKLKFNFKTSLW
How it was run: (§2)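 SK-OV-3 cells were grown in McCOY's 5A, seeded in 6-well plates and treated for 48 h. Lysate proteins were separated by 8-15 % SDS-PAGE and transferred to PVDF membranes. Membranes were blocked in 5 % nonfat milk, probed with primary antibody overnight at 4 °C and with HRP secondary antibody for 1 h at room temperature, then detected by enhanced chemiluminescence. Images are representative of 3 independent experiments.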

[4] = test system: SK-OV-3; test: Antitumor activity against human SKOV3 cells xenografted in Balb/c nude mouse assessed as increase in gamma-H2AX expression in tumor at 25 to 50 mg/kg, po for 21 days by immunohistochemistry analysis; type: functional, organism-based; details: dose 25-50 mg/kg, time 21.0 day
How it was run: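 SK-OV-3 xenografts in female BALB/c nude mice were dosed orally at 25 or 50 mg/kg in 0.5% CMC-Na for 21 days. Tumours were then snap-frozen in liquid nitrogen or fixed in 10% neutral-buffered formalin. Analysis used western blotting, H&E and immunohistochemistry on paraffin sections (Ki67, γ-H2AX).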

[5] = Oral bioavailability in Sprague-Dawley rat at 10 mg/kg by LC/MS/MS analysis; type: ADME, organism-based; details: in vivo; how it was run: as §1
[6] = Total plasma clearance in Sprague-Dawley rat at 2 mg/kg, iv by LC/MS/MS analysis; type: ADME, organism-based; how it was run: as §1
[7] = target: T1, Poly [ADP-ribose] polymerase 1; test: Inhibition of PARP-1 in human SKOV3 cells assessed as increase in gammaH2AX expression level at 2.5 to 10 uM incubated for incubated for 48 hrs by western blot analysis; type: cell-based; details: SK-OV-3, dose 2.5-10 µM; how it was run: as §2
[8] = test system: SK-OV-3; test: Antiproliferative activity against human SK-OV-3 cells assessed as cell growth inhibition incubated for 48 hrs by MTT assay; type: functional, cell-based; details: SK-OV-3, 48 h
How it was run: (§3)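 Cells seeded in 96-well plates and exposed to compounds for 48 h; viability read by MTT. Each experiment repeated three times. SK-OV-3 grown in McCOY's 5A, Bel-7402 and HL-7702 in RPMI-1640, HepG2 in DMEM, Caco-2 in MEM.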

[9] = Cmax in Sprague-Dawley rat at 2 mg/kg, iv by LC/MS/MS analysis; type: ADME, organism-based; set-up: route intravenous, dose 2 mg/kg; details: in vivo; how it was run: as §1
[10] = Tmax in Sprague-Dawley rat at 2 mg/kg, iv by LC/MS/MS analysis; type: ADME, organism-based; details: in vivo; how it was run: as §1
[11] = target: T1, Poly [ADP-ribose] polymerase 1; test: Inhibition of human recombinant GST-tagged PARP-1 expressed in Escherichia coli assessed as reduction in NAD+-dependent ADP ribosylation incubated for 30 mins in presence and NAD by resazurin dye based fluorescence analysis
[12] = test system: SK-OV-3; test: Antitumor activity against human SKOV3 cells xenografted in Balb/c nude mouse assessed as tumor growth inhibition at 50 mg/kg, po for 21 days and measured every third day; details: SK-OV-3, po, 504 h, read-out: INH
[13] = test system: HepG2; test: Antiproliferative activity against human HepG2 cells assessed as cell growth inhibition incubated for 48 hrs by MTT assay; type: functional, cell-based; details: HepG2, 48 h; how it was run: as §3
[14] = test system: SK-OV-3; test: Induction of apoptosis in human SKOV3 cells assessed as increase in caspase-3 expression at 2.5 to 10 uM incubated for 48 hrs by western blot analysis; type: functional, cell-based; details: dose 2.5-10 µM
[15] = target: T1, Poly [ADP-ribose] polymerase 1; test: Inhibition of PARP-1 in human SKOV3 cells assessed as decrease in MCM7 protein expression level at 2.5 to 10 uM incubated for 48 hrs by western blot analysis; type: cell-based; details: SK-OV-3, dose 2.5-10 µM; how it was run: as §2
[16] = Tmax in Sprague-Dawley rat at 10 mg/kg, po by LC/MS/MS analysis; type: ADME, organism-based; details: in vivo; how it was run: as §1
[17] = test system: SK-OV-3; test: Induction of apoptosis in human SKOV3 cells at 2.5 to 10 uM incubated for 48 hrs by annexin V-FITC/PI based flow cytometric analysis; type: functional, cell-based; details: dose 2.5-10 µM
How it was run: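 SK-OV-3 cells treated 48 h, then harvested, stained with Annexin V/PI and analysed by flow cytometry.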

[18] = target: T1, Poly [ADP-ribose] polymerase 1; test: Inhibition of PARP-1 in human SKOV3 cells assessed as increase in gammaH2AX expression level by immunofluorescence analysis; type: cell-based; details: SK-OV-3
[19] = test system: SK-OV-3; test: Induction of autophagy in human SKOV3 cells assessed as LC3-I protein expression at 10 uM incubated for 48 hrs by western blot analysis; type: functional, cell-based
How it was run: (§4)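 SK-OV-3 cells in 6-well plates treated 48 h. Lysates separated by 8-15% SDS-PAGE and transferred to PVDF. Membranes blocked in 5% milk and probed overnight at 4 °C with LC3 or Beclin 1 antibodies. HRP secondary applied 1 h at room temperature; detection by ECL.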

[20] = Cytotoxicity against human HL7702 cells assessed as cell growth inhibition at 20 uM incubated for 48 hrs by MTT assay relative to control; type: cell-based; details: HL7702 (L02) cells
[21] = test system: Bel-7402; test: Antiproliferative activity against human Bel-7402 cells assessed as cell growth inhibition incubated for 48 hrs by MTT assay; type: functional, cell-based; details: Bel-7402, 48 h; how it was run: as §3
[22] = Acute toxicity in SPF Kunming mouse assessed as lethal dose administered orally as single dose and measured upto 14 days post drug administration; details: in vivo, po, time <=14 day
How it was run: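 Single oral dose groups at 0 (physiological saline blank, equal volume), 100, 500 and 1000 mg/kg. Mice housed with free access to water and food in stainless cages, 25 ± 1 °C, 12-h light/dark cycle. Survival, body weight and abnormalities recorded up to 14 days post-treatment.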

[23] = test system: SK-OV-3; test: Induction of autophagy in human SKOV3 cells assessed as increase in Beclin-1 protein level at 10 uM incubated for 48 hrs by western blot analysis; type: functional, cell-based; how it was run: as §4
[24] = AUC (0 to infinity) in Sprague-Dawley rat at 2 mg/kg, iv by LC/MS/MS analysis; type: ADME, organism-based; set-up: route intravenous, time infinity, dose 2 mg/kg; details: in vivo
[25] = target: T1, Poly [ADP-ribose] polymerase 1; details: dose 100.0 nM, time 30.0 min
[26] = Toxicity in Balb/c nude mouse xenografted with human SKOV3 cells assessed as change in body weight at 25 mg/kg, po for 21 days and measured every third day; type: organism-based; details: in vivo, 504 h, time 21 day
How it was run: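 Female BALB/c nu/nu mice, 6-8 weeks old, kept under SPF conditions. Each received 5×10^6 SK-OV-3 cells s.c. At 80–120 mm3 tumour volume, mice were split into four groups (n=6). […] Caliper measurement every three days; volume = X × (Y2/2).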

For `COc1cc(/C=N/NC(N)=S)c(Br)c(Br)c1OC`, which Vd [1] is on record?
Its Vd is 6.1 L/kg.

What about the Activity [2] of the same molecule?
The Activity was “Dose-dependent effect”.

What about the inhibition [3] of the same molecule?
The inhibition was “Active”.

And the Activity [4]?
The Activity was “Active”.

And the F [5]?
The F was 47.3%.

What about the clearance [6] of the same molecule?
The clearance was 88.7 mL/min/kg.

And the inhibition [7]?
Its inhibition is “Active”.

And the IC50 [8]?
Its IC50 is 2.39 µM.

What about the Cmax [9] of the same molecule?
The Cmax was 1250 nM.

And the Tmax [10]?
Its Tmax is 4.8 min.

What about the IC50 [11] of the same molecule?
The IC50 was 0.0295 µM.

And the inhibition in vivo at 50 mg/kg [12]?
The inhibition in vivo at 50 mg/kg was 58.7%.

And the IC50 [13]?
The IC50 was 4.6 µM.

And the Activity [14]?
The Activity was “Active”.

What about the inhibition [15] of the same molecule?
The inhibition was “Active”.

And the Tmax [16]?
The Tmax was 2.5 h.

What about the Activity [17] of the same molecule?
The Activity was “Active”.

And the inhibition [18]?
The inhibition was “Active”.

And the Activity [19]?
The Activity was “Active”.

What about the inhibition at 48 h, 20 µM [20] of the same molecule?
The inhibition at 48 h, 20 µM was 89.9%.

What about the IC50 [21] of the same molecule?
Its IC50 is 5.45 µM.

What about the LD50 at 336 h [22] of the same molecule?
Its LD50 at 336 h is 1000 mg/kg.

And the Activity [23]?
Its Activity is “Active”.

And the AUC [24]?
Its AUC is 0.886 µM·h.

And the inhibition [25]?
The inhibition was 84.6%.

And the Activity [26]?
The Activity was “Non-Toxic”.
